According to ChEMBL document CHEMBL4017487, “Design and Synthesis of γ- and δ-Lactam M1 Positive Allosteric Modulators (PAMs): Convulsion and Cholinergic Toxicity of an M1-Selective PAM with Weak Agonist Activity” (J Med Chem, 2017):
≈ marks a conversion by molar mass, not a printed value.

Legend:
Canis familiaris [1] = experiment: Cholinergic toxicity in dog assessed as emesis at 5 mg/kg, po administered as single dose using spray dried dispersion formulation after 1 to 4 hrs; format: organism-based, Canis lupus familiaris; details: in vivo
Method in brief: (§1)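 Dog single oral dose escalation: 1/sex at 5 mg/kg for each formulation; 1 female at 15 mg/kg. Spray-dried dispersion: 23% drug loading with 0.5% methylcellulose and 100 mM citrate buffer. Clinical signs timed in approximate hours postdose; unbound plasma Cmax.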

[2] = molecular target: Muscarinic acetylcholine receptor M3 (Homo sapiens, UniProt P20309); experiment: Positive allosteric modulation of human muscarinic acetylcholine receptor M3 expressed in CHO cells assessed as increase in acetylcholine-induced calcium mobilization up to 10 uM preincubated for 10 mins followed by acetylcholine addition by Fluo-8-AM dye based FLIPR assay; format: cell-based
Method in brief: (§2)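 Recombinant functional human M2–M5 assays, each run in agonist and PAM modes at concentrations up to 10 μM.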

[3] = Ratio of unbound AUC in rat brain to plasma at 2 mg/kg, po or 0.5 mg/kg, iv administered as single bolus dose; format: ADME, organism-based
Brain [4] = experiment: Unbound brain concentration in amphetamine-induced hyperlocomotion C57BL/6 mouse at 1 mg/kg, sc measured after 1 hr by LC-MS/MS analysis; format: ADME, organism-based; details: in vivo
Method in brief: (§3)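 Satellite group of C57BL/6 mice from the amphetamine-stimulated locomotor study, N = 2/dose at 0.32, 1 and 3.2 mg/kg. Dosed sc as a solution in 10/90 Cremophor/water. Unbound plasma and brain concentrations measured at T = 1 h.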

[5] = Ratio of AUC in iv or po dosed mouse brain to plasma; format: ADME, organism-based; details: read-out: Ratio AUC
Method in brief: (§4)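 Brain/plasma ratio computed from AUC of total drug in brain and total drug in plasma.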

Brain [6] = experiment: Unbound brain concentration in scopolamine-induced memory impairment Wistar rat model at 0.32 mg/kg, sc measured after 1.25 hrs by LC-MS/MS analysis; format: ADME, organism-based; details: in vivo
[7] = molecular target: T1, Muscarinic acetylcholine receptor M1 (Homo sapiens, UniProt P11229); experiment: Activity at human muscarinic acetylcholine receptor M1 expressed in CHO cells assessed as increase in calcium mobilization incubated for 10 mins by Fluo-8-AM dye based FLIPR assay; format: cell-based
T1 sequence (P11229 whole entry): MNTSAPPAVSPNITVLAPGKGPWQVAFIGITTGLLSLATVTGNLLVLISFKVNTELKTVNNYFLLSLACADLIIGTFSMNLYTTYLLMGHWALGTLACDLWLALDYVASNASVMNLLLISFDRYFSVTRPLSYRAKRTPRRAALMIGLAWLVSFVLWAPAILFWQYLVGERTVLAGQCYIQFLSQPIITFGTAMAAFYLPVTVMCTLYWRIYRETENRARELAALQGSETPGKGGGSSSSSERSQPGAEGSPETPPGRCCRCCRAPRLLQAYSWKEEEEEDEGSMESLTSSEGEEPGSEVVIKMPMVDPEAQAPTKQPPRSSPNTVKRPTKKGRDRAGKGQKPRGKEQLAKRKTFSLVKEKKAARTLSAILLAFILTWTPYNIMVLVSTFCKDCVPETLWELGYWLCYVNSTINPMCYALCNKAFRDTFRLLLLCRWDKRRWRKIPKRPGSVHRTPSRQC

Brain [8] = experiment: Unbound brain concentration in scopolamine-induced memory impairment Wistar rat model at 0.32 mg/kg, sc measured at 1.25 hrs post dose by LC-MS/MS analysis; details: in vivo
Canis familiaris [9] = experiment: Cholinergic toxicity in dog assessed as soft stool at 5 mg/kg, po administered as single dose using spray dried dispersion formulation after 1.5 hrs; format: organism-based, Canis lupus familiaris; details: in vivo; method in brief: as §1
[10] = Oral bioavailability in dog at 0.5 mg/kg administered as single dose; format: ADME, organism-based, Canis lupus familiaris; details: in vivo
[11] = Selectivity ratio of EC50 for human muscarinic acetylcholine receptor M4 expressed in CHO cells to EC50 for human muscarinic acetylcholine receptor M1 expressed in CHO cells; format: ADME, cell-based
[12] = Ratio of AUC in rat brain to plasma at 2 mg/kg, po or 0.5 mg/kg, iv administered as single bolus dose; format: ADME, organism-based; details: read-out: Ratio AUC; method in brief: as §4
Canis familiaris [13] = experiment: Toxicity in dog assessed as unbound Cmax in plasma required to show convulsions at 15 mg/kg, po administered as single dose using spray dried dispersion formulation; format: organism-based, Canis lupus familiaris; details: in vivo
[14] = Intrinsic clearance in human liver microsomes; format: ADME, microsome; details: read-out: CLH
Plasma [15] = experiment: Unbound plasma concentration in amphetamine-induced hyperlocomotion C57BL/6 mouse at 3.2 mg/kg, sc measured after 1 hr by LC-MS/MS analysis; format: ADME, organism-based; details: in vivo; method in brief: as §3
Rattus norvegicus = experiment: Unbound Cmax in rat plasma at 45 mg/kg, po administered as single dose; format: ADME, organism-based; details: in vivo
Plasma [16] = experiment: Unbound plasma concentration in scopolamine-induced memory impairment Wistar rat model at 1 mg/kg, sc measured after 1.25 hrs by LC-MS/MS analysis; format: ADME, organism-based; details: in vivo
Method in brief: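 Rats from a satellite group of the scopolamine (0.32 mg/kg) Morris water maze study, N = 2/dose. Dosed sc as a solution in 20% hydroxypropyl β-cyclodextrin. Compound concentrations measured in plasma only at T = 1.25 h.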

[17] = Thermodynamic solubility of the compound in FeSSIF at pH 6.3; details: read-out: Therm_solubility
[18] = Positive allosteric modulation of muscarinic acetylcholine receptor M1 in Hartley guinea pig ileum longitudinal muscle myenteric plexus assessed as increase in acetylcholine-induced tissue contraction after 10 mins in presence of donepezil; details: Cavia porcellus
[19] = molecular target: T1, Muscarinic acetylcholine receptor M1; experiment: Positive allosteric modulation of human muscarinic acetylcholine receptor M1 expressed in CHO cells assessed as increase in acetylcholine-induced beta-arrestin recruitment by measuring functional co-operativity with acetylcholine; format: ADME, cell-based
[20] = molecular target: T2, Muscarinic acetylcholine receptor M4 (Homo sapiens, UniProt P08173); experiment: Agonist activity at human muscarinic acetylcholine receptor M4 expressed in CHO cells assessed as increase in cAMP accumulation after 2 hrs by cAMP-Glo assay; format: cell-based; method in brief: as §2
T2 sequence (P08173 whole entry): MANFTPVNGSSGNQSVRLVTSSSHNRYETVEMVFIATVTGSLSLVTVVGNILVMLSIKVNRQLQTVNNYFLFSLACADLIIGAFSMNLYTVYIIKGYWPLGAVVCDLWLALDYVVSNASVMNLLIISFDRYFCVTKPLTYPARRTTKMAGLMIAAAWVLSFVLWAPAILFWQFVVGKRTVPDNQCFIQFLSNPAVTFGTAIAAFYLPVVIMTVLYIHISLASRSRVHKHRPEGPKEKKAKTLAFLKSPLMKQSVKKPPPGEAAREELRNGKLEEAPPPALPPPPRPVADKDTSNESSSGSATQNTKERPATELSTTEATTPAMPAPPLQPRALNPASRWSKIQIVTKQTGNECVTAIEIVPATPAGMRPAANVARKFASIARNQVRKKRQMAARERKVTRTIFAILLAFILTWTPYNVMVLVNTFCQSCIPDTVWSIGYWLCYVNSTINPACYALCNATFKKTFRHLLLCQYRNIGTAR

[21] = Half life in dog at 0.5 mg/kg, po administered as single dose; format: ADME, organism-based, Canis lupus familiaris; details: in vivo
Method in brief: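 Dog, single oral dose of 0.5 mg/kg as a suspension in 0.5% methylcellulose. Half-life taken after the oral dose.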

[22] = molecular target: T1, Muscarinic acetylcholine receptor M1; experiment: Ratio of intrinsic activity at human muscarinic acetylcholine receptor M1 expressed in CHO cells by beta-arrestin recruitment assay to intrinsic activity at human muscarinic acetylcholine receptor M1 expressed in CHO cells assessed as increase in calcium mobilization; format: ADME, cell-based

Chain of Muscarinic acetylcholine receptor M3 (P20309 whole entry): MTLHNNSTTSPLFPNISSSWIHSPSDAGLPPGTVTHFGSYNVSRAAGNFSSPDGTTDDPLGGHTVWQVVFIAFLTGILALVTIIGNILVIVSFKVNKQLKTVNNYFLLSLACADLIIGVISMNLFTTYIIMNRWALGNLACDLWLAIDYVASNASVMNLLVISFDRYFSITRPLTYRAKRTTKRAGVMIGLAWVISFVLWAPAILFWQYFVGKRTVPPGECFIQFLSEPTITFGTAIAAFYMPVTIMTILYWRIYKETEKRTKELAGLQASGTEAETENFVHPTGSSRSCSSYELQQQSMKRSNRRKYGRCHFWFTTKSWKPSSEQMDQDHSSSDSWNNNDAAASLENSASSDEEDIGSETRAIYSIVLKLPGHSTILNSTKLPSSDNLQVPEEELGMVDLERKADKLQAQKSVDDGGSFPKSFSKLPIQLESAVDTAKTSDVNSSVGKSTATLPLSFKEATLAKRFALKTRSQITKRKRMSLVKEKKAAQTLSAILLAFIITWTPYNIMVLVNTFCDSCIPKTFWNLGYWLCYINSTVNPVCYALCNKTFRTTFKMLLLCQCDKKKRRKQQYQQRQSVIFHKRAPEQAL

## Cc1cc2c(cc1Cc1ccc(-c3cocn3)cc1)C(=O)N([C@H]1CCOC[C@@H]1O)C2
Canis familiaris [1]
  Activity: Toxic
[2]
  Activity: Not Active
[3]
  Kp uu: 0.2
Brain [4]
  Drug uptake(free): 14 nM
[5]
  Kp: 0.1
Brain [6]
  Drug uptake(free): 3.4 nM
[7]
  Kb: 3 µM
Brain [8]
  Drug uptake(free): 3.2 nM
Canis familiaris [9]
  Activity: Toxic
[10]
  bioavailability: 65%
[11]
  Ratio EC50: > 200
[12]
  Kp: 0.2
Canis familiaris [13]
  fCmax: 1070 nM
[14]
  CLint scaled: < 8 mL/min/kg
Plasma [15]
  Cp(f): 130 nM
Rattus norvegicus
  fCmax: 2.31 to 3.83 µM
Plasma [16]
  Cp(f): 66 nM
[17]
  solubility thermodynamic: 39.7 µg/mL (≈ 98.2 µM)
[18]
  EC50: 0.046 µM
[19]
  log(activity): 2.9
[20]
  EC50: > 10 µM
[21]
  half-life: 7.3 h
[22]
  Ratio: 1.4
